Data set [1] relates to α-synuclein. In words: Inhibition of HFIP-induced α-syn amyloid formation. It counts as biochemical. The conditions noted are these: for %-Inhib. of HFIP-induced α-syn amyloid formation: converted from the %-of-control ThT and CD values; for Formation of off-path (non-amyloid) precipitates in the inhibition assays: 2 vol-% HFIP assay, EGCG at 2:1 molar ratio. The essentials:
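α-Syn (85 ± 5 μM; pH 6.6, 50 mM potassium phosphate, 50 mM NaCl) stirred at 37 ± 3 °C with test compound (1–4 molar equiv), then HFIP to 2 vol% after 4 h. Aliquots diluted to 4.5 μM α-syn every 2–6 h for CD, inhibitor-matched blank, [θ]218 and Δ[θ]196 read. At 16–18 h, ThT added (8-fold excess) and emission read. Values as %-of-uninhibited-control, converted to %-inhibition; mean of ≥2 experiments.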

For data set [2], the system named is α-syn. In words: 15N-HSQC titration binding studies with 15N-labeled α-syn. The conditions noted are these: for Binding locus on α-syn from titration shifts in 15N HSQC spectra: 200 or 400 µM α-syn, no added HFIP, 293 or 303 K.
Data set [3] can be described thus: NMR determination of folded state population of peptides. The data set is classed as physicochemical. The conditions noted are these: 300K; for Folded state population (χF): based on NMR data.
The test system of data set [4] is α-syn. The conditions noted are these: cited from earlier work.
For data set [5], the system named is α-syn. The conditions noted are these: on going from 1:1 to 5:1 EGCG/α-syn, published spectra; cited from earlier work.
For data set [6], the system named is α-syn. As to the kind of experiment: CD and visual inspection of EGCG/α-syn mixtures. It counts as biochemical. The following applies: 100 µM α-syn, 1:1 α-syn:EGCG, 1.5 vol-% HFIP; β-sheet signature at 24 hours.

For RWEKRW-DRGSGR-WFYFND [mWWhp], the “%-Inhib. of HFIP-induced α-syn amyloid formation” value in data set [1] (2 molar equiv. inhibitor) is given as ~ 50%. Besides, the “Formation of off-path (non-amyloid) precipitates in the inhibition assays” value in data set [1] is “did not produce off-path precipitates”.
Turning to GKWITVS-IpPK-KLTVWIp [cp-WW2], the entries for the “%-Inhib. of HFIP-induced α-syn amyloid formation” value in data set [1] (1 molar equiv. inhibitor) and in data set [1] (2 molar equiv. inhibitor) were ~ 35% and ~ 65%, respectively. The “Binding locus on α-syn from titration shifts in 15N HSQC spectra” value in data set [2] is listed as “isolated to the C-terminus”.
With (RWTTHCHRKWE)2 (disulfide) [RW-HCH-WE], the “%-Inhib. of HFIP-induced α-syn amyloid formation” value in data set [1] (1 molar equiv. inhibitor) was ~ 65%. Further, the “%-Inhib. of HFIP-induced α-syn amyloid formation” value in data set [1] (2 molar equiv. inhibitor) is recorded as no less than 75%. Besides, the “Formation of off-path (non-amyloid) precipitates in the inhibition assays” value in data set [1] was “co-precipitates”. In addition, in data set [3], the β-sheet population is 94% and the “Folded state population (χF)” value is 0.94±0.02. Also, the “Binding locus on α-syn from titration shifts in 15N HSQC spectra” value in data set [2] was “very large shifts were observed at C-terminal sites”.
On to (RYTTHCHRKYE)2 (disulfide) [RY-HCH-YE], for which the “%-Inhib. of HFIP-induced α-syn amyloid formation” value in data set [1] (2 molar equiv. inhibitor) is ~ 70%. Moreover, in data set [3], the β-sheet population stood at 28% and the “Folded state population (χF)” value was determined as 0.28±0.13.
With RWFYFN-DRGSGK-WEKRWD [cp-mWWhp], the “%-Inhib. of HFIP-induced α-syn amyloid formation” value in data set [1] (2 molar equiv. inhibitor) is listed as less than 20%.
Consider RGAVVTGR-NH2 [reference compound], for which, in data set [4] (2:1, 1:1 and 1:2 (peptide:α-syn) molar ratios), the “Inhibition of α-syn amyloid fibril formation” value is “completely inhibit”. Moreover, the “%-Inhib. of HFIP-induced α-syn amyloid formation” value in data set [1] (2 molar equiv. inhibitor) is recorded as less than 25%. Besides, in data set [1] (4 molar equivalents of the peptide, single experiment), the “Inhibitory activity on α-syn amyloid formation (in words)” value was “absence of inhibitory activity”.
As to “(Ac-YTTVCIRKYTG)2 (disulfide) [AcY-VCI-YTG]”, in data set [1] (2 molar equiv. inhibitor), the “%-Inhib. of HFIP-induced α-syn amyloid formation” value was ~ 70%. The “Folded state population (χF)” value in data set [3] is recorded as 0.84.
With RAVTW-NPATGK-WITVWE [RAVWW], the “%-Inhib. of HFIP-induced α-syn amyloid formation” value in data set [1] (2 molar equiv. inhibitor) is ~ 60%. Moreover, the “Formation of off-path (non-amyloid) precipitates in the inhibition assays” value in data set [1] is recorded as “did not produce off-path precipitates”.
Regarding VAQKT-(N-Me)V, the “Inhibition of α-syn fibril formation” value in data set [4] (N-methylation of sites in residues 71–82) is “effective inhibitor”.
As for (RYTTVCIRKYE)2 (disulfide) [RY-VCI-YE], the “%-Inhib. of HFIP-induced α-syn amyloid formation” value in data set [1] (1 molar equiv. inhibitor) is listed as ~ 50%; in data set [1] (2 molar equiv. inhibitor) it was ~ 80%.
For the compound “cyclo-(K-KLTVW-IpGK-WITVS-IpP) (head to tail) [cyclo-WW2]”, the entries for the “%-Inhib. of HFIP-induced α-syn amyloid formation” value in data set [1] (1 molar equiv. inhibitor) and in data set [1] (2 molar equiv. inhibitor) were ~ 75% and greater than 90%, respectively. Moreover, the “Inhibitory activity on α-syn β-structure / amyloid formation (in words)” value in data set [1] (2:1 peptide to α-syn ratio, 2 vol-% HFIP) is reported as “complete inhibition”. Moreover, in data set [2], the “Binding locus on α-syn from titration shifts in 15N HSQC spectra” value is recorded as “Q109/E137-span”.
With KCLTVW-IpGK-WITVCA (disulfide) [WW2-DS], the figures for the “%-Inhib. of HFIP-induced α-syn amyloid formation” value in data set [1] (1 molar equiv. inhibitor) and in data set [1] (2 molar equiv. inhibitor) were less than 30% and ~ 50%, respectively.
With `O=C(O[C@@H]1Cc2c(O)cc(O)cc2O[C@@H]1c1cc(O)c(O)c(O)c1)c1cc(O)c(O)c(O)c1` [EGCG, (−)-Epi-gallocatechin-3-gallate, reference compound], the “Upfield 1H shift for most α-syn HSQC peaks” value in data set [5] is 0.04 ppm. Besides, the “%-Inhib. of HFIP-induced α-syn amyloid formation” value in data set [1] (2 molar equiv. inhibitor) is given as ~ 65%. In data set [6], the “Time the random coil CD signature remained after HFIP addition” value came out at 8 h. Further, the “Upfield shifts Δδ(1H) of α-syn HSQC peaks” value in data set [2] (200 µM α-syn, 50 mM phosphate, pH 6.5, 303K, 5 molar equivalents of EGCG) was 0.007 – 0.010 ppm. In data set [2], the “Binding locus on α-syn from titration shifts in 15N HSQC spectra” value was “shifts at C-terminal sites”.
With KKLTVW-IpGK-WITVSA [WW2], the results for the “%-Inhib. of HFIP-induced α-syn amyloid formation” value in data set [1] (1 molar equiv. inhibitor) and in data set [1] (2 molar equiv. inhibitor) were ~ 50% and ~ 75%, respectively. In data set [2], the “Binding locus on α-syn from titration shifts in 15N HSQC spectra” value was “M116-E137 sequence segment”.
